From ChEMBL document CHEMBL3616444, “Design, synthesis and pharmacological evaluation of pyrimidobenzothiazole-3-carboxylate derivatives as selective L-type calcium channel blockers” (Bioorg Med Chem, 2015)

Legend:
[1] = target: Myosin light chain kinase, smooth muscle (Homo sapiens, UniProt Q15746); experiment: Inhibition of MLCK (unknown origin) incubated for 15 mins using [gamma-32P]-ATP by scintillation counting method
Summary of the method: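 Active MLCK thawed on ice with kinase assay and dilution buffers and substrate; reaction with γ-32P-ATP incubated 15 min at 30 °C in a water bath, spotted on phosphocellulose P81 paper, washed three times ~10 min in 1% phosphoric acid. Radioactivity by scintillation counting, blank-corrected cpm converted to specific activity (nmol/min/mg); IC50 from log plots, at least five determinations per concentration.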

[2] = Inhibition of porcine kidney ACE assessed as reduction in hippuryl-histidyl-leucine hydrolysis to hippuric acid release incubated for 30 mins high-throughput colorimetric method; set-up: species or system Sus scrofa
Summary of the method: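 Porcine kidney ACE in 1 M sodium borate buffer pH 8.2 with 0.3 M NaCl and 5 mM HHL substrate (stock); 37 °C for 30 min, stopped with 1 M HCl. Released hippuric acid complexed with pyridine and benzene sulfonyl chloride, cooled on ice, yellow colour read at 410 nm; IC50 from log plots, at least five determinations per concentration.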

Rattus norvegicus [3] = experiment: Antihypertensive activity in Norwegian albino rat model of DOCA-salt-induced hypertension assessed as inhibition of systolic blood pressure at 10 mg/kg, po after 1 hr by non-invasive tail cuff method relative to control; assay type: functional
Summary of the method: (§1)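 DOCA-salt hypertensive rats; systolic pressure by tail cuff after 10 mg/kg, recorded hourly from 0 to 10 h; percent inhibition computed. Data as mean ± SEM, repeated-measures ANOVA.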

Rattus norvegicus [4] = experiment: Antihypertensive activity in Norwegian albino rat model of DOCA-salt-induced hypertension assessed as inhibition of systolic blood pressure at 10 mg/kg, po after 2 hrs by non-invasive tail cuff method relative to control; assay type: functional; summary of the method: as §1
Rattus norvegicus [5] = experiment: Antihypertensive activity in Norwegian albino rat model of DOCA-salt-induced hypertension assessed as inhibition of systolic blood pressure at 10 mg/kg, po after 3 hrs by non-invasive tail cuff method relative to control; assay type: functional; summary of the method: as §1
Rattus norvegicus [6] = experiment: Antihypertensive activity in Norwegian albino rat model of DOCA-salt-induced hypertension assessed as inhibition of systolic blood pressure at 10 mg/kg, po after 4 hrs by non-invasive tail cuff method relative to control; assay type: functional; summary of the method: as §1
Rattus norvegicus [7] = experiment: Antihypertensive activity in Norwegian albino rat model of DOCA-salt-induced hypertension assessed as inhibition of systolic blood pressure at 10 mg/kg, po after 5 hrs by non-invasive tail cuff method relative to control; assay type: functional; summary of the method: as §1
Rattus norvegicus [8] = experiment: Antihypertensive activity in Norwegian albino rat model of DOCA-salt-induced hypertension assessed as inhibition of systolic blood pressure at 10 mg/kg, po after 6 hrs by non-invasive tail cuff method relative to control; assay type: functional; summary of the method: as §1
Rattus norvegicus [9] = experiment: Antihypertensive activity in Norwegian albino rat model of DOCA-salt-induced hypertension assessed as inhibition of systolic blood pressure at 10 mg/kg, po after 7 hrs by non-invasive tail cuff method relative to control; assay type: functional; summary of the method: as §1
Rattus norvegicus [10] = experiment: Antihypertensive activity in Norwegian albino rat model of DOCA-salt-induced hypertension assessed as inhibition of systolic blood pressure at 10 mg/kg, po after 8 hrs by non-invasive tail cuff method relative to control; assay type: functional; summary of the method: as §1
Rattus norvegicus [11] = experiment: Antihypertensive activity in Norwegian albino rat model of DOCA-salt-induced hypertension assessed as inhibition of systolic blood pressure at 10 mg/kg, po after 9 hrs by non-invasive tail cuff method relative to control; assay type: functional; summary of the method: as §1
Rattus norvegicus [12] = experiment: Antihypertensive activity in Norwegian albino rat model of DOCA-salt-induced hypertension assessed as inhibition of systolic blood pressure at 10 mg/kg, po after 10 hrs by non-invasive tail cuff method relative to control; assay type: functional; summary of the method: as §1
Rattus norvegicus [13] = experiment: Antihypertensive activity in Norwegian albino rat assessed as inhibition of systolic blood pressure at 10 mg/kg, po after 0.15 hrs by invasive carotid artery cannulation method relative to control; assay type: functional
Rattus norvegicus [14] = experiment: Antihypertensive activity in Norwegian albino rat assessed as inhibition of systolic blood pressure at 10 mg/kg, po after 0.3 hrs by invasive carotid artery cannulation method relative to control; assay type: functional
Rattus norvegicus [15] = experiment: Antihypertensive activity in Norwegian albino rat assessed as inhibition of systolic blood pressure at 10 mg/kg, po after 1 hr by invasive carotid artery cannulation method relative to control; assay type: functional
Rattus norvegicus [16] = experiment: Antihypertensive activity in Norwegian albino rat assessed as inhibition of systolic blood pressure at 10 mg/kg, po after 2 hrs by invasive carotid artery cannulation method relative to control; assay type: functional
Rattus norvegicus [17] = experiment: Antihypertensive activity in Norwegian albino rat assessed as inhibition of systolic blood pressure at 10 mg/kg, po after 3 hrs by invasive carotid artery cannulation method relative to control; assay type: functional
Rattus norvegicus [18] = experiment: Antihypertensive activity in Norwegian albino rat assessed as inhibition of systolic blood pressure at 10 mg/kg, po after 4 hrs by invasive carotid artery cannulation method relative to control; assay type: functional
Rattus norvegicus [19] = experiment: Gastrointestinal toxicity in Norwegian rat assessed as ulcerative index at 50 mg/kg, po after 17 hrs; assay type: organism-based; details: in vivo
[20] = Cmax in Sprague-Dawley rat at 10 mg/kg, iv by HPLC method; assay type: ADME, organism-based; set-up: dose 10 mg/kg, route intravenous; details: in vivo
[21] = Cmax in Sprague-Dawley rat at 20 mg/kg, po by HPLC method; assay type: ADME, organism-based; set-up: dose 20 mg/kg, route oral; details: in vivo
[22] = Tmax in Sprague-Dawley rat at 20 mg/kg, po by HPLC method; assay type: ADME, organism-based; details: in vivo
[23] = Elimination half life in Sprague-Dawley rat at 10 mg/kg, iv by HPLC method; assay type: ADME, organism-based; details: in vivo, read-out: beta t1/2 (converted)
[24] = Elimination half life in Sprague-Dawley rat at 20 mg/kg, po by HPLC method; assay type: ADME, organism-based; details: in vivo, read-out: beta t1/2 (converted)
[25] = AUC (0 to infinity) in Sprague-Dawley rat at 10 mg/kg, iv by HPLC method; assay type: ADME, organism-based; set-up: dose 10 mg/kg, route intravenous, time infinity; details: in vivo
[26] = AUC (0 to infinity) in Sprague-Dawley rat at 20 mg/kg, po by HPLC method; assay type: ADME, organism-based; set-up: dose 20 mg/kg, route oral, time infinity; details: in vivo
[27] = Oral bioavailability in Sprague-Dawley rat at 20 mg/kg by HPLC method; assay type: ADME, organism-based; details: in vivo
[28] = Retardation factor of the compound by HPTLC method; assay type: physicochemical
Summary of the method: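 Pre-coated silica gel 60 F254 plates (200 µm layer); 5 µl sample applied as 5 mm bands; toluene/acetonitrile (9:1) mobile phase, ascending development to 90 mm in a chamber pre-saturated 15 min.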

[29] = Retention time of the compound by HPLC method; assay type: physicochemical
Summary of the method: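 HPLC run with 20 µl injection, 1.0 ml/min flow, 25 °C, detection at 343 nm or 258 nm depending on compound.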

physchem = details: buffer, pH 7.4

Sequence of Myosin light chain kinase, smooth muscle (Q15746 whole entry): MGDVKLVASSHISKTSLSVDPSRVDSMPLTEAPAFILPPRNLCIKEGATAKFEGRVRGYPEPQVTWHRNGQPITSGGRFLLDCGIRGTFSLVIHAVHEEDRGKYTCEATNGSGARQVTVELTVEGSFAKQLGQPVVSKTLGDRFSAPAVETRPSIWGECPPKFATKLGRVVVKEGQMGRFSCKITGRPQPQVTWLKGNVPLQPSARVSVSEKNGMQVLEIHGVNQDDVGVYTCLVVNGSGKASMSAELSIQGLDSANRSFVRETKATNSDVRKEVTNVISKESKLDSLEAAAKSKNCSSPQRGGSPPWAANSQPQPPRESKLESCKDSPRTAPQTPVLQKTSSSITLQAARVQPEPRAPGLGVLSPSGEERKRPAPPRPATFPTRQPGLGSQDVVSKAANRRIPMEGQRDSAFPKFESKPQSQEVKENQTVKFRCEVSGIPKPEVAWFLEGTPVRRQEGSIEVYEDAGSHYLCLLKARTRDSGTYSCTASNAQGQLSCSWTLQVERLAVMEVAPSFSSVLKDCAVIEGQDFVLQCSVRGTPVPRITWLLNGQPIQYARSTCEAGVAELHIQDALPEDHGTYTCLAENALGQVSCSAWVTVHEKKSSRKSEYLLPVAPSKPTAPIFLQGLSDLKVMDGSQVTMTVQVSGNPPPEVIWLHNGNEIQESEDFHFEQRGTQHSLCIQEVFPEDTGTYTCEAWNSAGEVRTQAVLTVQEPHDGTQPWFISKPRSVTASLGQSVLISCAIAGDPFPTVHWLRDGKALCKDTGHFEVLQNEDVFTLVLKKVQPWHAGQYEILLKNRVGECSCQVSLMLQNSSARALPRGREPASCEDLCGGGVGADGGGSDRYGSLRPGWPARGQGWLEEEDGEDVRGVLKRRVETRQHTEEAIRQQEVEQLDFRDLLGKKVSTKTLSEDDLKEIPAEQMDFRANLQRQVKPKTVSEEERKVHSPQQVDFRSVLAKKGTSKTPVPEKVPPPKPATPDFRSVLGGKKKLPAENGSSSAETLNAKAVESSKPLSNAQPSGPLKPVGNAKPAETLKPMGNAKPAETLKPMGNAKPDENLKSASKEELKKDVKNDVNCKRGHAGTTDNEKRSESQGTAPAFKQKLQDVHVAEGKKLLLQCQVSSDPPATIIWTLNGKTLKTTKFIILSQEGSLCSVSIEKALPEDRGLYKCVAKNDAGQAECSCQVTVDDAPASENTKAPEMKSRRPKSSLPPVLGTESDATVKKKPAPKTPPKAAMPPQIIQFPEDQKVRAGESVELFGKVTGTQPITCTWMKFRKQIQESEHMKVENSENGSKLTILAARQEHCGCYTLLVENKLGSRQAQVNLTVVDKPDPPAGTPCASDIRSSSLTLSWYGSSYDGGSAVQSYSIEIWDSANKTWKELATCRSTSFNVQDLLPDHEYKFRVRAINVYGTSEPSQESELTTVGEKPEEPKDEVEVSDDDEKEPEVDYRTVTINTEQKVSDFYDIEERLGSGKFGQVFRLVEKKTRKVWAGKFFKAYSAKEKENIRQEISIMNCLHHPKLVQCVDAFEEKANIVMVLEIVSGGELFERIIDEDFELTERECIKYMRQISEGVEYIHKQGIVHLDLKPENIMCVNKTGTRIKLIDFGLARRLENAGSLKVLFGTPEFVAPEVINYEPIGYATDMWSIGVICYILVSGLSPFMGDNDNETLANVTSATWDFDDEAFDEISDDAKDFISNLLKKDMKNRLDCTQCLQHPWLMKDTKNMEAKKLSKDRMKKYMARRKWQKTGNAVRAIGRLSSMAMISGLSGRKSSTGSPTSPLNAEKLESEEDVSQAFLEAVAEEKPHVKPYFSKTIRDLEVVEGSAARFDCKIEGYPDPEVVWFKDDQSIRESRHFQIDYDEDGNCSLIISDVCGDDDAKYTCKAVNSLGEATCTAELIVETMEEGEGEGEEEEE

SMILES: CCOC(=O)C1=C(C)N=C2Sc3ccccc3N2C1c1cccc([N+](=O)[O-])c1 (stereo unspecified)
- IC50 ([1]; read-out: IC50): 2.1 µM
- IC50 ([1]; read-out: pIC50 (converted)): 47600 µM
- IC50 [2]: > 100 µM
- inhibition in vivo at 10 mg/kg (Rattus norvegicus [3]): 4.89%
- inhibition in vivo at 10 mg/kg (Rattus norvegicus [4]): 10.2%
- inhibition in vivo at 10 mg/kg (Rattus norvegicus [5]): 14.2%
- inhibition in vivo at 10 mg/kg (Rattus norvegicus [6]): 19.1%
- inhibition in vivo at 10 mg/kg (Rattus norvegicus [7]): 23.1%
- inhibition in vivo at 10 mg/kg (Rattus norvegicus [8]): 27.6%
- inhibition in vivo at 10 mg/kg (Rattus norvegicus [9]): 37.8%
- inhibition in vivo at 10 mg/kg (Rattus norvegicus [10]): 41.8%
- inhibition in vivo at 10 mg/kg (Rattus norvegicus [11]): 47.1%
- inhibition in vivo at 10 mg/kg (Rattus norvegicus [12]): 51.1%
- inhibition in vivo at 10 mg/kg (Rattus norvegicus [13]): 4%
- inhibition in vivo at 10 mg/kg (Rattus norvegicus [14]): 20%
- inhibition in vivo at 10 mg/kg (Rattus norvegicus [15]): 21.8%
- inhibition in vivo at 10 mg/kg (Rattus norvegicus [16]): 28.9%
- inhibition in vivo at 10 mg/kg (Rattus norvegicus [17]): 42.2%
- inhibition in vivo at 10 mg/kg (Rattus norvegicus [18]): 52.4%
- UI (Rattus norvegicus [19]): 0.2
- Cmax [20]: 1630 ng/mL
- Cmax [21]: 400 ng/mL
- Tmax [22]: 0.5 h
- half-life [23]: 2.5 h
- half-life [24]: 5.4 h
- AUC(0-inf) [25]: 1480 ng·h/mL
- AUC(0-inf) [26]: 840 ng·h/mL
- bioavailability [27]: 56.8%
- Rf [28]: 4.2
- Retention_time [29]: 3.045 min
- logD (physchem): 4.57
